Rows were chosen to be rich in hits. Some 2.6% of all compounds tested hit in one or more screens of this group.
Xi reactivation: X-chromosome reactivation activator; XiGFP mouse fibroblasts, % GFP-positive cells imaging, 3 d; cells co-treated with 5-aza-dC sensitizer; scaled so ellipticine positive control = 100%; activation, % at 7.58 µM; 360,000 compounds, 0.055% hits; AID 743238;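 active means mean normalized replicate activation at least 10% and every replicate at or above 10%; inconclusive means only one of the two criteria met; inactive means mean below 10% and not all replicates reach 10%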
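System: 68-5-11 XiGFP fibroblast line; Timing: 3 days compound exposure; Compound dosing: one concentration, pinned; Benchmarks: positive control ellipticine, 6 µM final; Buffer or medium: DMEM containing 5-aza-dC.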
esBAF inh: SWI/SNF esBAF complex inhibition. reporter increase, % at 12.5 µM. mouse ES cells, Bmi1-luciferase knock-in reporter, 24 h; 100% = twice the neutral-well signal. AID 602393. 350,000 compounds, 2% hits; in the data active means activation above about 40%; inconclusive means no clear call, values can overlap the other calls;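 further: a rise in the Bmi1 reporter signal indicates esBAF inhibition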
MITF act: MITF TRPM1 promoter activation in melanoma cells | SK-MEL-5 TRPM1-promoter luciferase, 24 h; % of positive control, neutral wells = 0 | 300,000 compounds, 0.75% hits | activation, % at 12.5 µM;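 active means mean activation of at least 80% with every replicate also reaching 80%; inconclusive means mean reaches 80% but some replicate falls short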
Vif imaging: HIV Vif inhibition; 340,000 compounds, 0.35% hits; AID 602346; HEK293T cells, Vif self-association by quenched fluorescence, imaging, 24 h; inhibition, % at 7.49 µM; in the data active means inhibition above about 50%, passing the limit was not always enough; inconclusive means no clear call, values can overlap the other calls; inactive means below about 31%
Wnt bcat act: activators of Wnt/beta-catenin signaling. Wnt/beta-catenin reporter cell assay, activator, plate reader. activation, % at 9.35 µM. AID 743398. 300,000 compounds, 1.2% hits; in the data active means activation above about 30%, passing the limit was not always enough; inconclusive means no clear call, values can overlap the other calls
Numbers stand for hits; – = inactive; ? = inconclusive; · = no result given.

SMILES	Xi reactivation	esBAF inh	MITF act	Vif imaging	Wnt bcat act
Cc1ccccc1-c1noc(-c2ccc(Cl)cc2)n1	·	?	–	–	?
COc1ccc(OC)c(-c2cc(C(=O)Nc3cc(C)on3)no2)c1	·	–	–	62.7	·
COc1ccccc1NC(=O)NCc1ccco1	–	·	–	–	–
COc1cc(OC)cc(C(=O)NCC(=O)Nc2ccc(-c3ccccc3)cc2)c1	–	–	–	–	–
O=c1[nH]ncc(N/N=C/c2ccccc2)c1Cl	·	–	–	–	·
CCNC(=O)[C@@H]1[C@@H](CO)[C@@H]2Cn3c(ccc(-c4ccccc4F)c3=O)[C@@H]2N1C(C)=O	–	–	·	·	·
Cc1ccc(C(=O)N/N=C/c2ccc(OC(=O)c3ccccc3Cl)cc2)cn1	–	–	–	58	–
CCN(C(=O)COC(=O)CCS(=O)(=O)c1ccccc1)c1c(N)n(Cc2ccccc2)c(=O)[nH]c1=O	–	–	·	–	39
O=C(/C=C/Nc1ccc([N+](=O)[O-])cc1Br)c1cccc2ccccc12	–	·	115	–	48
CN1C(=O)c2cc(NC(=O)c3ccc(F)cc3)ccc2OC[C@H]2O[C@H](CC(=O)NCC3CCCCC3)CC[C@@H]21	–	–	·	·	·
COc1cccc(Nc2nc(-c3ccc4c(c3)OCCO4)cs2)c1	·	·	87.4	–	·
Cc1ccnc(Nc2nc(-c3ccc(O)cc3O)cs2)c1	–	79	·	–	–
C[C@H]1CCCCO[C@H](CN(C)Cc2ccc(C(F)(F)F)cc2)[C@@H](C)CN([C@@H](C)CO)C(=O)c2cc(NS(=O)(=O)c3cccs3)ccc2O1	–	–	·	·	·
C[C@@H]1CN([C@H](C)CO)C(=O)c2cc(C#C[C@@H](C)O)cnc2O[C@@H]1CN(C)C(=O)CC1CC1	–	–	·	·	·
COC(=O)c1ccc(NC(=S)NC2CCCCC2)cc1	·	–	–	–	·
COc1ccc(CN(C)C[C@H]2OCCCC[C@H](C)Oc3ccc(NS(=O)(=O)c4ccccc4)cc3C(=O)N([C@@H](C)CO)C[C@@H]2C)cc1	–	–	·	·	·
C#CCN(CC=C)C(=O)CCc1nnc(COc2ccccc2)o1	–	59	–	–	–
COc1ccc(OC)c(C(=O)COC(=O)c2ccccc2O)c1	·	42	·	–	·
O=C(Nc1ccc(OCc2ccccc2)cc1)c1ccccc1	–	·	–	–	–
C[C@@H]1CN([C@@H](C)CO)C(=O)c2cccc(NC(=O)c3nc4ccccc4s3)c2O[C@@H]1CN(C)Cc1ccc(C(F)(F)F)cc1	–	–	·	·	·
O=C(NC1CCCCC1)c1ccc([N+](=O)[O-])cc1	–	74	–	–	–
CSc1ccccc1NC(=S)NCc1ccc(Cl)cc1	–	59	–	–	–
ClCCn1cnc2c(SCc3ccccc3Cl)ncnc21	–	–	–	–	–
Cc1ccc(-c2nc3cc(C)ccc3o2)cc1	·	–	–	–	·
O=[N+]([O-])c1ccc2oc(/C=C/c3ccc(O)cc3)nc2c1	–	42	·	–	–
SMILES	Xi reactivation	esBAF inh	MITF act	Vif imaging	Wnt bcat act
O=C(Cn1cnc2c(oc3ccccc32)c1=O)c1ccccc1	·	70	·	–	49
Nc1ccccc1C(=O)N1O[C@@H]2C=C[C@H]1C2	–	–	–	–	–
CN1c2ccc(-c3cccc(C#N)c3)cc2[C@@H]2[C@@H](CCN2C(=O)C2CC2)[C@H]1CO	–	·	·	·	·
Cc1ccc(NC(=S)NC(=O)C2CC2)c(C)c1	–	50	–	–	–
O=c1cc(-c2ccsc2)oc2ccc(-c3ccc4cc[nH]c4c3)cc12	–	59	115	–	–
O=C(CCNC(=O)c1ccccc1Cl)N/N=C\c1ccc(O)cc1	–	·	–	–	–
O=C(Nc1ccc(NC(=O)C2CCCCC2)nc1)c1cccs1	–	·	–	–	55
Fc1ccc(-n2nnc(-c3cccnc3)n2)cc1	–	62	–	–	32
Cc1ccccc1-c1cnc(C(O)c2ccc(F)cc2)[nH]1 (stereo not drawn)	–	·	·	–	–
COc1ccc(NC(=O)CCCC(=O)c2ccccc2)cc1OC	–	–	·	–	–
Cc1noc(C)c1NC(=O)N(C)C[C@@H]1Oc2c(NC(=O)Nc3ccc(F)cc3)cccc2C(=O)N([C@H](C)CO)C[C@H]1C	–	–	·	·	·
Cc1nnc2ccc(-c3cccc(NS(=O)(=O)c4ccccc4Cl)c3)nn12	–	–	–	81	–
CCOC(=O)Nc1ccc2c(C)cc(=O)oc2c1	·	43	103	–	–
O=C(/C=C/c1ccccc1)c1c[nH]c2ccccc12	–	–	–	–	46.1
O=C(c1cccs1)N1CCN(C(=O)c2cn(-c3ccccc3)nc2-c2ccccc2)CC1	–	53.7	–	–	–
CCn1c(SCC(=O)Nc2cc(C)on2)nnc1-c1ccccc1	·	–	–	–	–
Brc1ccc(OCc2nc3ccccc3[nH]2)cc1	–	?	100	–	36
COc1ccc(-c2coc3cc(OC4OC(CO)C(O)C(O)C4O)cc(O)c3c2=O)cc1 (stereo not drawn)	–	–	?	–	56.5
Cc1ccc(NC(=O)c2ccc([N+](=O)[O-])o2)c(C)c1	–	–	–	–	–
Cc1ccc(-c2nnc(CCC(=O)N(C)Cc3nccs3)o2)s1	–	44	–	–	–
CCCCn1cnc2sc(-c3ccccc3)cc2c1=O	·	·	91.5	–	·
O=C(Nc1ccccc1)c1ccc(-c2ccccc2Cl)o1	–	53	89	–	–
COc1ccccc1C(O)(C(=O)NN(C(=O)c1ccccc1)c1ccccc1C)c1cccs1 (stereo not drawn)	·	–	·	52	·
O=c1[nH][nH]c(=O)c2c(NS(=O)(=O)c3ccccc3)cccc12	–	46.2	–	–	–
O=C(Nc1cccnc1)c1cc2c(s1)-c1ccccc1OC2	–	–	–	–	–
SMILES	Xi reactivation	esBAF inh	MITF act	Vif imaging	Wnt bcat act
O=C(c1ccncc1)N1CC[C@@H]2[C@@H](CO)Nc3ccc(C4=CCCCC4)cc3[C@@H]21	–	–	·	·	·
CSc1nnc2c(n1)[nH]c1c(C)cccc12	·	–	–	–	·
Cc1ccc(SCCN2CCC(C(C)(C)C)CCC2=O)cc1 (stereo not drawn)	–	–	–	–	–
COC(=O)c1c(-c2ccccc2)c[nH]c1C	–	51	–	–	–
O=C(OCc1nc2ccccc2s1)c1ccc(Br)o1	–	·	–	–	–
CN(C(=O)c1ccco1)c1nnc(C23CC4CC(CC(C4)C2)C3)s1	–	67	·	–	–
C[C@H](CO)N1C[C@H](C)[C@H](CN(C)Cc2ccc(Oc3ccccc3)cc2)Oc2ccc(NC(=O)CCCN(C)C)cc2CC1=O	–	–	·	·	·
O=C(c1cnccn1)N1C[C@H]2[C@@H](c3ccccc31)[C@@H](CO)N2Cc1ccc2c(c1)OCO2	–	–	·	·	·
CCCCOC(=O)Nc1ccc2c(C)cc(=O)oc2c1	·	68	·	–	59
Clc1ccc(-n2nnc(-c3cccnc3)n2)cc1Cl	–	83	–	–	32
O=C(Nc1ccc2c(c1)OCO2)c1ccc2c(c1)OCO2	–	·	–	–	·
Cc1ccc(Nc2nc(N)nc(CSCCO)n2)cc1	·	?	–	–	–

Screens (PubChem)
